Measurements from different studies.
Each line is one published result; the experiments were not run side by side. pIC50: −log10 of the molar value.
MDH2: Malate dehydrogenase, mitochondrial (MDH2, Sus scrofa, UniProt P00346)
CXCR4: C-X-C chemokine receptor type 4 (CXCR4, Homo sapiens, UniProt P61073)
ACVR1: Activin receptor type-1 (ACVR1, Homo sapiens, UniProt Q04771)
CDK9 with cyclin T1: Cyclin-dependent kinase 9, with cyclin T1 (CDK9, Homo sapiens, UniProt P50750)
PLA2G5: Phospholipase A2 group V (PLA2G5, Homo sapiens, UniProt P39877)
NTRK3: NT-3 growth factor receptor (NTRK3, Homo sapiens, UniProt Q16288)
CYP2C9: Cytochrome P450 2C9 (CYP2C9, Homo sapiens, UniProt P11712)

O=S(=O)(Nc1ccc(-c2nc3cc(NS(=O)(=O)c4cccc(C(F)(F)F)c4)ccc3o2)cc1)c1cccc(C(F)(F)F)c1
pIC50 (MDH2; enzyme activity, inhibitor): < 4.20

Cc1ccc(CN(Cc2ccco2)c2cnc(S(C)(=O)=O)nc2C(=O)Nc2ccc(C)cc2)cc1
pIC50 (CXCR4; β-arrestin recruitment, antagonist): 4.60

O=P([O-])(O)C(O)(C[n+]1cccc(-c2ccccc2)c1)P(=O)(O)O (stereo not drawn)
pIC50 (Geranylgeranyl pyrophosphate synthase (GGPS1, Homo sapiens, UniProt O95749); enzyme activity, inhibitor): 4.80

Nc1ccc(S(=O)(=O)Nc2ccc(-c3nc4cc(NS(=O)(=O)c5ccc(N)cc5)ccc4o3)cc2)cc1
pIC50 (MDH2; enzyme activity, inhibitor): < 4.20

COc1ccc(-c2nn3c(C)nnc3s2)cc1
pIC50 (DNA dC->dU-editing enzyme APOBEC-3A (Homo sapiens, UniProt P31941); enzyme activity, inhibitor): < 4.00

CC(C)(C)n1nc(-c2cnc3cc(OC4CC4)ccc3c2)c(C(N)=O)c1N
pIC50 (ACVR1; cell-free assay): < 5.00

NC(=O)c1ccc[n+]([C@@H]2O[C@H](COP(=O)([O-])OP(=O)(O)OC[C@H]3O[C@@H](n4cnc5c(N)ncnc54)[C@H](O)[C@@H]3O)[C@@H](O)[C@H]2O)c1
pIC50 (Poly [ADP-ribose] polymerase tankyrase-1 (TNKS, Homo sapiens, UniProt O95271); enzyme activity, inhibitor): 3.40

C=CC(=O)Nc1ccc(N2CCC[C@@H](Nc3ncc(Cl)c(-c4c[nH]c5ccccc45)n3)C2)c(F)c1
pIC50 (CDK9 with cyclin T1; enzyme activity, inhibitor, FRET): 6.36

CC(=O)c1ccc(N=Nc2c(C(=O)O)cc(O)c(O)c2O)cc1
pIC50 (PLA2G5; enzyme activity, inhibitor, Ellman): 5.15

N=C(N)NCCCC[C@@H]1NC(=O)CCSSC[C@@H](C(N)=O)NC(=O)[C@@H]2CCCN2C(=O)[C@H](Cc2c[nH]c3ccccc23)NC(=O)[C@H](CC(=O)O)NC(=O)CNC1=O
pIC50 (CXCR4; β-arrestin recruitment, antagonist): < 4.52

O=C(O)/C=C/c1ccc(O)c(O)c1
pIC50 (PLA2G5; enzyme activity, inhibitor, Ellman): 4.57

COc1ccccc1S(=O)(=O)Nc1ccc(-c2nc3cc(NS(=O)(=O)c4ccccc4OC)ccc3o2)cc1
pIC50 (MDH2; enzyme activity, inhibitor): < 4.20

CCn1ncc2c1-c1cnc(N)c(c1)O[C@H](C)c1cc(F)ccc1-c1nn(C)nc1C2
pIC50 (NTRK3; enzyme activity, inhibitor): 6.72

CCN1CCN(Cc2ccc(NC(=O)c3ccc(C)c(NC(=O)c4cncc(-c5cccs5)c4)c3)cc2C(F)(F)F)CC1
pIC50 (Ephrin type-A receptor 2 (EPHA2, Homo sapiens, UniProt P29317); enzyme activity, inhibitor, ADP detection): 6.38

CCS(=O)(=O)c1ncc(N(Cc2ccccc2)Cc2ccco2)c(C(=O)Nc2ccc(C)cc2)n1
pIC50 (CXCR4; β-arrestin recruitment, antagonist): 4.60

COc1ccc2c(Oc3ccc4c(C(=O)Nc5ccccc5N)cccc4c3)ccnc2c1
pIC50 (Proto-oncogene tyrosine-protein kinase Src (SRC, Homo sapiens, UniProt P12931); enzyme activity, inhibitor): < 6.30

CCOC(=O)C1CCN(C(=O)c2ccc(N(CC)Cc3cnc4nc(N)nc(N)c4n3)cc2)CC1
pIC50 (CYP2C9; enzyme activity, inhibitor, luciferase): 5.07

CC(=O)NS(=O)(=O)c1ccc(NC(=O)C=CC(=O)O)cc1
pIC50 (Dipeptidyl peptidase 4 (DPP4, Homo sapiens, UniProt P27487); enzyme activity, inhibitor, fluorescence): 4.23

COC(=O)C1CCN(C(=O)c2ccc(N(Cc3ccccc3)Cc3cnc4nc(N)nc(N)c4n3)cc2)CC1
pIC50 (CYP2C9; enzyme activity, inhibitor, luciferase): 6.50

O=c1cc(-c2ccccc2)oc2ccc3ccccc3c12
pIC50 (CDK9 with cyclin T1; enzyme activity, inhibitor, ADP detection): < 5.00

O=C(Nc1ccc2[nH]nc(-c3ccncc3)c2c1)[C@@H]1CCN(CC(=O)N2CCN(c3ccc(-c4ncccn4)cc3)CC2)C1
pIC50 (Mitogen-activated protein kinase 3 (MAPK3, Homo sapiens, UniProt P27361); enzyme activity, inhibitor, radiometric): 8.38

CC(=O)c1cccc(N=Nc2c(C(=O)O)cc(O)c(O)c2O)c1
pIC50 (PLA2G5; enzyme activity, inhibitor, Ellman): 5.07

CC(C)(C)n1nc(-c2ccc3nc(OC4CC4)ccc3c2)c(C(N)=O)c1N
pIC50 (ACVR1; cell-free assay): < 5.00

C[C@@H](N)COc1ccc(-c2cnc3ccc(N[C@H](C)c4cccc(F)c4)nn23)cc1
pIC50 (NTRK3; enzyme activity, inhibitor): 8.38

O=S(=O)(Nc1ccc(-c2nc3cc(NS(=O)(=O)c4ccc(Cl)s4)ccc3o2)cc1)c1ccc(Cl)c(C(F)(F)F)c1
pIC50 (MDH2; enzyme activity, inhibitor): < 4.20

OCc1cc(C(O)CNCCCCCCOCCCCc2ccccc2)ccc1O (stereo not drawn)
pIC50 (CXCR4; calcium signal, antagonist): 4.42

COc1ccc(S(=O)(=O)Nc2ccc3oc(-c4ccc(NC(=O)c5cccc(C)c5[N+](=O)[O-])cc4)nc3c2)cc1
pIC50 (MDH2; enzyme activity, inhibitor): < 4.20

Cc1cccc(C)c1NC(=O)c1nc(S(C)(=O)=O)ncc1N(Cc1ccccc1)Cc1ccco1
pIC50 (CXCR4; β-arrestin recruitment, antagonist): 3.50

COc1ccc(S(=O)(=O)Nc2ccc(-c3nc4cc(NS(=O)(=O)c5ccc(OC)cc5)ccc4o3)cc2)cc1
pIC50 (MDH2; enzyme activity, inhibitor): < 4.20

CCS(=O)(=O)c1ncc(N(Cc2ccco2)Cc2ccco2)c(C(=O)Nc2c(C)cccc2C)n1
pIC50 (CXCR4; β-arrestin recruitment, antagonist): 4.89

O=C(O)c1cccc(SCc2cccc(Nc3ncc4c(-c5ccc(N6CCOCC6)cc5)[nH]nc4n3)c2)c1
pIC50 (Cyclin-dependent kinase 1, with cyclin B (CDK1, Homo sapiens, UniProt P06493); enzyme activity, inhibitor): < 3.70

O=S(=O)(Nc1ccc(-c2nc3cc(NS(=O)(=O)c4ccc(F)cc4)ccc3o2)cc1)c1ccc(F)cc1
pIC50 (MDH2; enzyme activity, inhibitor): < 4.20

O=C(O)/C=C/c1ccc(O)cc1
pIC50 (PLA2G5; enzyme activity, inhibitor, Ellman): 4.26

CCc1ccc(OCc2nnc(SCc3nc(C)no3)n2Cc2ccccc2)cc1
pIC50 (CXCR4; β-arrestin recruitment): 4.30

CC/C(=N\NC(=O)C(C)Nc1ccccc1)c1ccc(O)c(C)c1O (stereo not drawn)
pIC50 (Serine/threonine-protein kinase Sgk2 (SGK2, Homo sapiens, UniProt Q9HBY8); enzyme activity, inhibitor): 7.93

COc1ccc(S(=O)(=O)Nc2ccc3oc(-c4ccc(NC(=O)c5ccc(Cl)s5)cc4)nc3c2)cc1
pIC50 (MDH2; enzyme activity, inhibitor): < 4.20

COc1ccc2cc3[n+](cc2c1OC)CCc1cc2c(cc1-3)OCO2
pIC50 (CYP2C9; enzyme activity, inhibitor): 6.15

O=C(Nc1ccn(Cc2ccc(O)cc2C(F)(F)F)n1)c1c(F)cccc1F
pIC50 (Voltage-dependent T-type calcium channel subunit alpha-1H (CACNA1H, Homo sapiens, UniProt O95180); ion current, inhibitor): < 5.00

CCn1c(COC(=O)c2ccccc2NC(=O)c2ccco2)nc2cc(S(=O)(=O)N(C)C)ccc21
pIC50 (CXCR4; β-arrestin recruitment, antagonist): 4.20

Cc1cnc(-c2ccc(-c3ccc(NC(=O)Nc4c(F)cc(F)cc4F)cc3F)c3c2C(=O)NC3)[nH]1
pIC50 (NTRK3; enzyme activity, inhibitor): 9.15

CNC(=O)c1cc2c(Oc3ccc(NC(=O)C4(C(=O)Nc5ccc(F)cc5)CC4)cc3)ccnc2cc1OC
pIC50 (NTRK3; enzyme activity, inhibitor, radiometric): 8.00

O=c1cc(-c2ccccc2)oc2c1ccc1ccccc12
pIC50 (CDK9 with cyclin T1; enzyme activity, inhibitor, ADP detection): < 4.00
